# Hits are enriched below; roughly 4.5% of the tested compounds scored in any of these assays.
# MrgX1 antag – antagonists of human MrgX1 receptor; MRGX1-HEK293 calcium flux, Fluo-4, BAM8-22 antagonism; hits give low values; AID 588676; Q96LB2; 310,000 compounds, 1.3% hits; B-score at 10 µM;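 active = calcium-response B-score plate-corrected more than 3 library SD below zero, starting fluorescence within 5 deviations, no agonist response on first addition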;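 also: peak minus trough fluorescence over baseline after final BAM8-22 challenge near maximal dose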
# Target sequence (Q96LB2 whole entry, looked up): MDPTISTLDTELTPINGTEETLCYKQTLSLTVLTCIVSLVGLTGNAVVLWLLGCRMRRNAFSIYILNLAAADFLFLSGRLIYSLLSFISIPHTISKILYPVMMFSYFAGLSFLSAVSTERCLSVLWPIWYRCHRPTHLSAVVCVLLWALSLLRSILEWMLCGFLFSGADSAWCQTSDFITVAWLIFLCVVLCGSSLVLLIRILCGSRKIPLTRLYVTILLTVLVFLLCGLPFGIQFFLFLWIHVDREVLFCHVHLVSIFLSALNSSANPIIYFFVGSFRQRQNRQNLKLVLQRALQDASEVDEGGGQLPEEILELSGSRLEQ
# RGS4 block – inhibitors of human RGS4. B-score at 10 µM. 310,000 compounds, 0.45% hits. HEK293 M3R/RGS4 inducible, Fluo-4 calcium flux; hits give high values; triggered by carbachol at its EC20. AID 463165. P49798;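 active = B-score, a plate-corrected calcium signal, over three deviations above library mean, with baseline fluorescence within five deviations of library mean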;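 also: RGS4 expression induced by doxycycline in cells with stable M3 receptor; B-score is computed from the integrated fluorescence ratio over baseline after carbachol; higher B-score means a larger calcium signal and so more RGS4 inhibition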
# MrgX1 PAM – allosterically activates human MrgX1 receptor signaling; Q96LB2; 310,000 compounds, 0.63% hits; MrgX1-HEK293, Fluo-4 calcium flux, FDSS; hits give high values; B-score at 10 µM;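 active = plate-corrected calcium response at least 3 library SD above typical, normal starting fluorescence, not activating the receptor alone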;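 also: compound read alongside a low EC10 to EC30 dose of BAM8-22 agonist; peak minus trough fluorescence over baseline measured at the second addition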
# MrgX1 ag – activates human MrgX1 receptor signaling | B-score at 10 µM | Q96LB2 | MrgX1-HEK293 cells, Fluo-4 calcium fluorescence, agonist mode; hits give high values | 310,000 compounds, 0.44% hits | AID 588627;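 active = calcium response B-score plate-corrected fluorescence ratio at least 3 library SD, with starting fluorescence B-score inside 5 SD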
#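 Assay system: MrgX1-expressing HEK293 cells / Amount: fifteen thousand cells per well / Doses: test compound in the initial addition of three / Timing: cells plated overnight, dye loaded 0.5 h 37 °C, 0.5 h room temperature / Technique: kinetic calcium dye fluorescence, Fluo-4 NW / Control set: positive and negative controls per plate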
# PHOSPHO1 inh – PHOSPHO1 (human) inhibition. Q8TCT1. recombinant PHOSPHO1, absorbance phosphatase assay. inhibition, % at 13.3 µM. 290,000 compounds, 1.1% hits. AID 1565; in the data active = inhibition above about 60%
# Target sequence (Q8TCT1 whole entry, looked up): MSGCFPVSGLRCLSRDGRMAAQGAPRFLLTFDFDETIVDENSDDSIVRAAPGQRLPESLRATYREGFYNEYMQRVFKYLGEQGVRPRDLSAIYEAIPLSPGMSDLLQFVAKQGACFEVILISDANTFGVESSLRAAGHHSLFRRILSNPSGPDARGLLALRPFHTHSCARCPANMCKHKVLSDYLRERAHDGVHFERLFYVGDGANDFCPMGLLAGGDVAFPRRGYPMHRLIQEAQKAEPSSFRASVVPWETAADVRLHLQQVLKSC
# RGS4 act – RGS4 potentiation or activation; HEK293 M3R/inducible RGS4, carbachol calcium flux Fluo4; hits give low values; B-score at 10 µM; 310,000 compounds, 0.92% hits; AID 463111;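 active = B-score of the integrated calcium signal more than 4 SD below the library mean, with starting fluorescence not abnormally high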;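 also: negative B-score means reduced calcium response which marks RGS4 activation or potentiation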
#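 test system = HEK293 cells with stable M3R and inducible RGS4 | schedule = recording 10 s baseline at 1 Hz, 100 s post-agonist | technique = Fluo4-AM (2 µM) calcium-flux fluorescence, kinetic read | measure = Agonist-evoked peak-minus-minimum fluorescence over baseline, integrated ratio, B score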
# The depositor's hits bear a star; i = inactive; . = not tested or not shown.
SMILES,MrgX1 antag,RGS4 block,MrgX1 PAM,MrgX1 ag,PHOSPHO1 inh,RGS4 act
N#Cc1ccccc1Cn1cc(C(=O)c2ccccc2F)c2ccccc21,i,i,i,i,-3,i
[O-]c1ccccc1-[n+]1c(-c2ccccc2)cc(-c2ccccc2)cc1-c1ccccc1,i,i,8.3*,i,.,i
Cc1nc2c(=O)n(C)c(=O)nc-2n(C)n1,i,.,i,i,68*,.
CC(C)N1OC2CC1c1nc3ccccc3n1C2 (stereo unspecified),i,i,i,i,0,i
O=P(Nc1cccnc1)(Oc1ccccc1Cl)Oc1ccccc1Cl,i,i,i,i,3,-8.4*
CC(C)=CCc1c(O)cc2c(c1O)C(=O)CC(c1ccc(O)cc1)O2 (stereo unspecified),i,i,i,i,-5,-7.2*
CC(=O)c1ccc2c(c1)C1C(Cl)C(Sc3ccccc3[N+](=O)[O-])CC1C(c1ccccc1[N+](=O)[O-])N2 (stereo unspecified),i,i,i,i,-1,-7.9*
COc1ccc(CN2C(=O)NC(=O)/C(=C\c3cccc(OC)c3OC)C2=O)cc1,-5.5*,i,i,i,-10,i
COc1cccc(OP(=O)(Nc2ccccc2)Oc2cccc(OC)c2)c1,i,i,i,i,-13,-9.9*
Cc1cc([N+](=O)[O-])c(Cl)cc1NC(=O)C(C)C,i,i,i,i,2,i
Cc1cccc(NC(=O)N2CCCC2)c1,i,i,i,i,62*,i
CNC(C)(C)Cc1ccccc1,i,.,i,i,.,.
CCOC(C(=O)OCC(O)CN(CC)CC)(c1ccccc1)c1ccccc1 (stereo unspecified),i,i,i,i,10,i
Nc1ccccc1-[n+]1c(-c2ccccc2)cc(-c2ccccc2)cc1-c1ccccc1,-7.3*,i,i,i,41,i
CC(C)N(CC(O)c1cccc([N+](=O)[O-])c1)C(C)C (stereo unspecified),-6.2*,i,i,i,42,i
CN(C)C(=O)Oc1cccc(NC(=O)N2CCOCC2)c1,i,i,i,i,4,i
Cc1ccccc1-n1c(CNc2ccccc2)nc2ccccc2c1=O,i,i,i,i,.,i
COc1cc(OC)c(OC)cc1CN1CCN(C(=O)Cc2ccccc2)CC1,i,i,i,i,25,i
C=C1C(=O)O[C@H]2C[C@@H](C)[C@@H]3C=CC(=O)[C@@]3(C)C[C@H]12,i,6.3*,i,i,-18,i
CCOP(=O)(OCC)C(NC(=O)c1cccc([N+](=O)[O-])c1)C(Cl)(Cl)Cl (stereo unspecified),i,i,i,i,37,i
Oc1ccccc1-[n+]1c(-c2ccccc2)cc(-c2ccccc2)cc1-c1ccccc1,i,i,13*,i,.,-7.4*
CN1CCCN(C(=O)COc2ccccc2Br)CC1,i,i,i,i,32,i
O=C1NC(=O)N(c2ccc3c(c2)OCO3)C(=O)/C1=C/c1ccsc1,i,i,i,i,6,i
CC(C)(C)n1c(O)c(C=Nc2ccc3c(c2)CCC3)c(=O)[nH]c1=O,i,i,i,i,0,-7.1*
O=C1C(=O)c2cccc3cccc1c23,i,i,i,27*,4,i
SMILES,MrgX1 antag,RGS4 block,MrgX1 PAM,MrgX1 ag,PHOSPHO1 inh,RGS4 act
COc1ccc(C2c3c(nc(C)[nH]c3=O)Oc3c2c(=O)oc2ccccc32)cc1 (stereo unspecified),i,i,i,i,41,i
CCOC(=O)C1(CCc2ccccc2)CCN(Cc2cccc3c2OCO3)CC1,i,i,i,i,-24,-7.5*
NNc1n[nH]c(=S)n1N,i,i,i,i,-170,i
O=C(O)c1[nH]c(=O)[nH]c(=O)c1F,i,i,i,i,-32,i
CCOP(=O)(OCC)C1(O)C(=O)Nc2ccc(Br)cc21 (stereo unspecified),i,i,i,i,6,i
Nc1ccccc1C(=O)OC1CSC1,i,i,i,i,-3,i
C=C1C(=O)O[C@H]2[C@H]1[C@H](OC(=O)CC(=O)O[C@@H]1C[C@@H](C)[C@@H]3C=CC(=O)[C@@]3(C)[C@H]3OC(=O)C(=C)[C@H]13)C[C@@H](C)[C@H]1C=CC(=O)[C@]12C,i,i,i,i,40,i
CCC[N+]12CCC(CC1)C(C(O)(c1ccccc1)c1ccccc1)C2 (stereo unspecified),i,i,i,i,36,i
O=C1/C(=C\c2ccccc2)C2OCC=C3CN4CCC56c7ccccc7N1C5C2C3CC46 (stereo unspecified),-6.6*,i,i,i,34,i
Cc1ccnc(NS(=O)(=O)c2ccc(N=Cc3c(O)n(C)c(=O)n(C)c3=O)cc2)n1,i,i,6.6*,i,0,i
O=C(CCNC(=O)N1C[C@H]2C[C@@H](C1)c1cccc(=O)n1C2)Nc1ccc(F)cc1,i,i,i,i,34,i
Cc1nn(CCC#N)c2c1P(=S)(N1CCCC1)OC(c1ccc(F)cc1)=N2 (stereo unspecified),i,i,i,i,103*,i
Cc1ccc(C[n+]2c(-c3ccc(C)cc3)cc(-c3ccc(C)cc3)cc2-c2ccc(C)cc2)cc1,-13*,i,i,i,.,-7.2*
CCOC(=O)C1=C(N)OC2=C(C(=O)CCC2)C12C(=O)N(CC(N)=O)c1ccccc12 (stereo unspecified),i,i,i,i,-12,i
CCOc1cc2c(cc1OCC)-n1cccc1C(c1ccc(C(C)C)cc1)NC2 (stereo unspecified),-5.2*,i,i,i,2,i
CCN1CCc2ccccc2C1,i,i,i,i,29,i
CC/C(=N\N1CCCCCC1)c1c(O)n(-c2ccc(C)cc2)c(=O)[nH]c1=O,i,i,11*,i,-8,i
